Screening data (PubChem)
DENV2 CPE rescue: inhibitors of DENV2 cytopathic effect, primary screen, cell-based, plate reader, single concentration; DENV2-infected cells, cytopathic effect rescue; CPE inhibition, % at 9.99 µM; 1.7% of 350,000 active; in the data active = CPE inhibition above about 20%, passing the limit was not always enough; inconclusive = no clear call, values can overlap the other calls; tested in BHK-21 cells;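 also: 0% = median of neutral control wells and 100% = median of positive control wells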
E-selectin induc: E-selectin induction in HUVECs, primary screen, imaging, HUVEC, immunofluorescence imaging, single point. normalized: neutral wells 0, TNF-alpha wells 100. activation, % at 7.58 µM. 0.37% of 260,000 active;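 active = mean E-selectin-positive cell signal at least 10% of the positive control, reached in at least 60% of replicates, without over 20% cell loss; inconclusive = no rule given, readout overlaps actives, possibly toxicity-flagged; inactive = the rest, including those meeting only one limit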
Target sequence (P16581 whole entry, looked up): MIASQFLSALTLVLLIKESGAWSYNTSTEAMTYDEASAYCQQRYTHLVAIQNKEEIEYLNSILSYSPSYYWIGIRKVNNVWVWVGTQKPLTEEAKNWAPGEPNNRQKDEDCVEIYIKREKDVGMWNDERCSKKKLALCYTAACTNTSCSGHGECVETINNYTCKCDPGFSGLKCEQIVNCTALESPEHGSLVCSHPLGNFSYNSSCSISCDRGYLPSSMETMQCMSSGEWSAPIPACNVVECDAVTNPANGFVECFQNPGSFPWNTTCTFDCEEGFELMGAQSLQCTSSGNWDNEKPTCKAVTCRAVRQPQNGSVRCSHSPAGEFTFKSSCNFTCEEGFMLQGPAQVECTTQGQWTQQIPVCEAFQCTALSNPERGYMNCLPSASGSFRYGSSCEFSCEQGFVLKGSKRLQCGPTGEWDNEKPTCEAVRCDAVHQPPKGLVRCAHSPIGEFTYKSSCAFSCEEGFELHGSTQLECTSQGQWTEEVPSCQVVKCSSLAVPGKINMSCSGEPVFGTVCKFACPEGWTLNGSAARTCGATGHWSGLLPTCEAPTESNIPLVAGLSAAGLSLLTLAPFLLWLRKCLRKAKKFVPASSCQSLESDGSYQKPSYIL
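Assay system: HUVEC primary endothelial cells. Input: 3,000 HUVEC seeded per well. Doses: one compound dose added by pin transfer. Read-out basis: % PE-positive cells. Benchmarks: TNF-alpha high, DMSO low. Detection: immunofluorescence imaging. Buffer or medium: EGM-2, gelatin.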
SIRT5 inh: SIRT5 desuccinylase inhibitors, primary screen, biochemical, fluorescence imaging, single point, set 5. 1.1% of 330,000 active. Purified SirT5, succinyl-peptide AMC, trypsin-coupled fluorescence. inhibition, % at 15 µM; in the data active = inhibition above about 15%; inconclusive = no clear call, values can overlap the other calls
* = called active by the depositor; ? = inconclusive; / = no result shown. Hits are enriched below; roughly 2.8% of the tested compounds scored in any of these assays.

SMILES | DENV2 CPE rescue | E-selectin induc | SIRT5 inh
O=C1NC(=O)N(Cc2ccc(F)cc2)C(=O)/C1=C\c1ccc(N2CCCC2)cc1 | 18.4 | / | 0.3
COc1cccc(N2C(=O)/C(=C/c3ccc(C)o3)C(=O)NC2=S)c1 | 14.2 | 0.0 | 13.7
CS(=O)(=O)c1ccc(C2=C(CNC(=O)c3cccs3)[C@H]3CC[C@@H](C2)N3CCOc2ccccc2)cc1 | -2.3 | -1.2 | 30.2*
COC(=O)C1=C(c2ccc(OC(F)(F)F)cc2)C[C@@H]2CC[C@H]1N2C(=O)NCCOc1ccc(OC)cc1 | 26.0* | 0.5 | /
O=C1NC(=O)N(Cc2ccc(F)cc2)C(=O)/C1=C\c1ccc([N+](=O)[O-])s1 | -1.4 | / | 28.4*
COc1ccc(CN2C(=O)NC(=O)/C(=C\c3ccco3)C2=O)cc1 | 1.5 | / | 14.0
O=C(Cc1cccnc1)N1CCCCN2[C@H](C1)[C@@H](c1ccc(/C=C/c3ccccc3)cc1)[C@@H]2CO | -10.0 | -0.8 | -2.0
CCC(=O)N1[C@@H]2Cn3c(ccc(-c4cccc(F)c4)c3=O)[C@H]1[C@@H](C(=O)OC)[C@@H]2CO | ? | -0.1 | -10.9
COC(=O)[C@H]1[C@H](CO)[C@H]2Cn3c(cccc3=O)[C@@H]1N2Cc1nccs1 | -2.5 | -0.2 | 3.8
C[C@@H]1C(=O)O[C@H]2[C@H](O)[C@]34[C@@H]5OC(=O)[C@]3(OC3OC(=O)[C@H](O)C34[C@H](C(C)(C)C)[C@@H]5O)[C@@]12O (some centres undefined) | 41.7* | 0.1 | 1.1
Cc1ccc(/C=C2\C(=O)NC(=O)N(CC3CCCO3)C2=O)s1 (centres undefined) | 29.9* | 0.2 | 2.4
CCOP(=O)(OCC)C(NC(=O)c1ccccc1)=C(Cl)Cl | 16.1 | / | -6.1
COc1ccc(OC(=O)N(C)C[C@H]2OCc3ccccc3-c3c(n(C)c4ccccc34)C(=O)N([C@@H](C)CO)C[C@@H]2C)cc1 | 10.3 | 0.1 | 7.9
Nc1ccccc1C(=O)OCCc1ccccc1 | 77.8* | / | /
COC(=O)C1=C(c2ccc(OC(F)(F)F)cc2)C[C@@H]2CC[C@H]1N2C(=O)NC1CCCCC1 | 37.5* | -0.1 | 1.5
CCN1[C@@H]2c3ccc(-c4ccc(OC)cc4)c(=O)n3C[C@H]1[C@H](CO)[C@H]2C(=O)OC | 0.6 | 0.0 | -29.8
COC(=O)C1=C(c2ccc(OC(F)(F)F)cc2)C[C@@H]2CC[C@H]1N2C(=O)NCCNC(C)=O | -17.5 | 0.9 | /
O=C(Cc1ccccn1)N1CC2(C1)[C@@H](c1ccccc1)[C@@H](CO)N2Cc1ccccn1 | -4.5 | 0.1 | -0.7
COc1ccccc1/C=C1\C(=O)NC(=S)N(c2ccccc2)C1=O | -1.6 | 0.1 | 3.2
O=S(=O)(c1cc(Cl)cc(Cl)c1)N1Cc2cc(N3CCOCC3)ccc2-n2nncc2C1 | 108.0* | 0.0 | 0.0
CCN(CC)c1ccc(/C=C2\C(=O)NC(=O)N(CC3CCCO3)C2=O)cc1 (centres undefined) | 9.9 | / | 1.6
CCN1[C@@H]2Cn3c(ccc(-c4ccc(OC)cc4)c3=O)[C@H]1[C@@H](C(=O)OC)[C@@H]2CO | -5.0 | -0.1 | -25.3
COC(=O)C1=C(c2ccc(OC(F)(F)F)cc2)C[C@@H]2CC[C@H]1N2C(=O)NC1Cc2ccccc2C1 | -2.2 | 0.0 | /
COc1ccc(C(O)(c2cncnc2)C2CC2)cc1 (centres undefined) | -9.4 | / | 11.5
CC(C)(C)[C@]1(O)C[C@@H]2OC(=O)C[C@@]23C(=O)O[C@@H]2OC(=O)[C@@H](O)C213 (some centres undefined) | ? | -0.2 | -3.3
SMILES | DENV2 CPE rescue | E-selectin induc | SIRT5 inh
CCOC(=O)C1=C(NC(=S)NC(=O)c2ccccc2)c2ccccc2CC12CCCC2 | -12.1 | / | 35.2*
CCCN1[C@@H]2Cn3c(ccc(-c4ccccc4)c3=O)[C@H]1[C@@H](C(=O)OC)[C@@H]2CO | 6.7 | -0.7 | -3.2
O=S(=O)(c1cc(Cl)cc(Cl)c1)N1Cc2cc(-c3ccccc3)ccc2-n2nncc2C1 | 13.9 | / | -4.2
O=C1NC(=S)N(c2ccccc2)C(=O)/C1=C/c1ccco1 | 3.3 | / | 37.7*
CC(C)CC#Cc1ccc([C@H]2[C@@H](CO)N3CCCCN(C(=O)Cc4ccccn4)C[C@H]23)cc1 | 0.9 | -0.2 | 6.1
CS(=O)(=O)c1ccc(C2=C(CNC(=O)c3nccs3)[C@H]3CC[C@@H](C2)N3CCOc2ccccc2)cc1 | -0.4 | -0.4 | /
C[C@H]1CN([C@@H](C)CO)C(=O)c2c(c3ccccc3n2C)-c2ccccc2CO[C@@H]1CN(C)C(=O)Oc1ccccc1 | -2.3 | 0.0 | 5.6
O=C(Cc1ccccn1)N1CCCCN2[C@H](CO)[C@@H](c3ccc(-c4ccccc4)cc3)[C@@H]2C1 | -6.4 | 0.1 | 2.6
COc1ccc(CN2C(=O)NC(=O)/C(=C/c3ccc([N+](=O)[O-])s3)C2=O)cc1 | 7.0 | / | 41.3*
COC(=O)[C@@H]1[C@@H](CO)[C@@H]2Cn3c(ccc(/C=C/c4ccccc4)c3=O)[C@H]1N2CC1CCCC1 | 11.1 | -0.6 | -32.8
CCCCOC(=O)c1ccccc1N | 5.7 | / | /
